Source: PubChem BioAssay
“And” between values parts separate entries of the source, which are not always exact repeats. Equal entries are not always repeated. The source made the active and inactive calls.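 Rule for the calls, unless noted: active = viability at or below 30% in both replicate assays; inconclusive = viability at or below 30% in just one of the two assays; inactive = the rest.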

Assays:
[1] = SK-BR-3 cell growth inhibitors, pilot screen, 24 h, human (AID 572;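 active = viability at or below 10% of carrier control in both of two separate runs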;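 note: compound exposure lasted between 18 and 24 h rather than exactly 24 h; 100% = carrier-treated control wells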); conditions: SK-BR-3 viability, CellTiter-Glo luminescence, at 10 µM, stronger effect = lower value
[2] = HUVEC growth inhibition – cell-based, human, primary screen (AID 575); conditions: HUVEC proliferation, CellTiter-Glo luminescence, 72 h; at 10 µM; stronger effect = lower value;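 note: 100% = median of untreated cell wells with 0.1% DMSO on each plate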
Procedure, shortened: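 Test system – primary HUVEC, no more than 12 passages · Dosing – one dose, 10 µM final, 0.1% DMSO · Times – 72 h treatment at 37 °C · Measured by – ATP-based CellTiter-Glo luminescent read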

[3] = growth inhibitors of H69AR lung tumor, primary screen, human, duplicate replicates (AID 580;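 active = viability at or under a set limit in both replicates, limit being median viability minus 3 SD, cut at about 48% in these data, passing the limit was not always enough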;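 note: 100% = mean luminescence of untreated wells and 0% = no signal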); conditions: H69AR lung tumor cells viability, ATP luminescence, 72 h; at 10 µM; stronger effect = lower value
[4] = reversal of MRP1-mediated doxorubicin resistance, pilot screen, H69AR cells, doxorubicin co-treatment (AID 601;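 active = viability loss from added drug above about 55%, and viability with drug at most 40%, in both replicates, limit read from the data, passing the limit was not always enough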); conditions: CellTiter-Glo, 72 h, at 10 µM; for differential viability (reversal): stronger effect = higher value
[5] = 384-well plate pilot, post-Golgi transport modulator project, inhibition of yeast transport mutant growth (AID 636; in the data active = inhibition above about 31%); conditions: absorbance 615 nm, about 18 h, stronger effect = higher value
[6] = growth suppression of yeast trafficking mutant, preliminary HTS, modulators of trafficking downstream of Golgi apparatus project, 1536-format plate, OD 615 nm (AID 637; in the data active = inhibition above about 30%); conditions: yeast transport mutant growth, absorbance 615 nm, 18 h; stronger effect = higher value
[7] = H69AR cells + 2 uM doxorubicin, measured here: viability with 2 uM doxorubicin, stronger effect = lower value
[8] = H69AR cells, compound alone cytotoxicity

Row | Compound | viability [1] | viability [2] | viability [3] | differential viability (reversal) ([4]; H69AR cells + 2 uM doxorubicin) | viability [4, 7] | viability [4, 8] | inhibition [5] | inhibition [6]
1 | CCCCOc1cc(C(=O)NCCN(CC)CC)c2ccccc2n1 | 99% (inactive) and 112% (inactive) | 53.4% (inactive) and 59.6% (inactive) | 89.5% (inactive) and 84.4% (inactive) | 8.11% (inactive) and 17.8% (inactive) | 81.4% and 66.6% | 89.5% and 84.4% | -2.86% (inactive) and -0.26% (inactive) | 0.33% (inactive) and 6.5% (inactive)
2 | CCCCCCC(c1c(C)n(C)n(-c2ccccc2)c1=O)c1c(C)n(C)n(-c2ccccc2)c1=O | 90% (inactive) | 99.9% (inactive) | 80.8% (inactive) | 2.09% (inactive) | 78.7% | 80.8% | -3.47% (inactive) | -0.18% (inactive)
3 | Cc1[nH]c(C(=O)N2CCCCC2)c(C)c1C(=O)NC1CCCCC1 | 88% (inactive) | 92.4% (inactive) | 103% (inactive) | 18.4% (inactive) | 84.4% | 103% | 1.43% (inactive) | 0.66% (inactive)
4 | c1ccc(-c2cnc(CSc3ncnc4sccc34)o2)cc1 | 94% (inactive) | 90.7% (inactive) | 96.9% (inactive) | 14.7% (inactive) | 82.2% | 96.9% | -5.68% (inactive) | -5.82% (inactive)
5 | C=CCNc1nc2c(c(=O)n(C)c(=O)n2C)n1CCCCCC | 92% (inactive) | 60.4% (inactive) | 82.6% (inactive) | 0.165% (inactive) | 82.4% | 82.6% | -5.73% (inactive) | 5.27% (inactive)
6 | Cc1cc(C)n(Cc2cc(C)c(Cn3nc(C)cc3C)cc2C)n1 | 99% (inactive) | 101% (inactive) | 106% (inactive) | 12.2% (inactive) | 93.9% | 106% | -4.73% (inactive) | 1.64% (inactive)
7 | O=C(O)Cc1ccc(-c2ccccc2)cc1 | 112% (inactive) | 84.3% (inactive) | 85.7% (inactive) | -0.76% (inactive) | 86.4% | 85.7% | -2.21% (inactive) | 5.33% (inactive)
8 | CCOc1ccccc1-n1c(SCC(=O)NC2CCCC2)nnc1-c1ccoc1C | 77% (inactive) | 97% (inactive) | 93% (inactive) | 1.66% (inactive) | 91.3% | 93% | 0.91% (inactive) | -4.92% (inactive)
9 | O=C1C(CCS(=O)c2ccccc2)C(=O)N(c2ccccc2)N1c1ccccc1 (stereo not drawn) | 112% (inactive) | 84.5% (inactive) | 96.6% (inactive) | 7.85% (inactive) | 88.7% | 96.6% | 0.65% (inactive) | 10.7% (inactive)
10 | Cc1ccc(NC2=NCC(=O)N2c2ccc3c(c2)OCCO3)c(C)c1 | 84% (inactive) | 95.7% (inactive) | 99.4% (inactive) | 0.67% (inactive) | 98.7% | 99.4% | -6.16% (inactive) | -2.9% (inactive)
11 | CCCCCc1nnc(NC(=O)Cc2cccs2)s1 | 74% (inactive) | 110% (inactive) | 102% (inactive) | 10.7% (inactive) | 90.8% | 102% | -6.71% (inactive) | 3.64% (inactive)
12 | O=C(O)Cc1ccccc1C(=O)O | 120% (inactive) | 92.2% (inactive) | 95.1% (inactive) | -0.3% (inactive) | 95.4% | 95.1% | -6.85% (inactive) | 1.29% (inactive)
13 | COc1ccc(Cl)cc1NC(=O)CCN1CCN(c2ccccc2C)CC1 | 70% (inactive) | 110% (inactive) | 97.1% (inactive) | 5.5% (inactive) | 91.6% | 97.1% | -8.11% (inactive) | -0.36% (inactive)
14 | COc1ccc(-n2nc3cc(C)c(N)c(Br)c3n2)cc1 | 74% (inactive) | 85.6% (inactive) | 65.5% (inactive) | -33.4% (inactive) | 98.9% | 65.5% | -6.3% (inactive) | -1.45% (inactive)
15 | COc1ccccc1C1N(c2ccc(F)cc2)C(=O)C2CCCN21 (stereo not drawn) | 102% (inactive) | 111% (inactive) | 108% (inactive) | 17.8% (inactive) | 90.1% | 108% | -5.07% (inactive) | -1.27% (inactive)
16 | COc1cc(C(=O)OCc2cc3ccccc3[nH]c2=O)cc(OC)c1OC | 117% (inactive) | 68.6% (inactive) | 82.4% (inactive) | 11.3% (inactive) | 71.1% | 82.4% | -2.8% (inactive) | -2.91% (inactive)
17 | COc1ccc(NC(=O)N2CCN(c3nc(-c4cccc(OC)c4)cs3)CC2)cc1 | 94% (inactive) | 49.3% (inactive) | 82.8% (inactive) | -4.01% (inactive) | 86.8% | 82.8% | -9.59% (inactive) | -4.52% (inactive)
18 | O=C(CN(CC1CCCO1)S(=O)(=O)c1ccc(S(=O)(=O)NC2CC2)cc1)Nc1ccccc1 (stereo not drawn) | 109% (inactive) | 96.9% (inactive) | 95.3% (inactive) | -1.47% (inactive) | 96.8% | 95.3% | -2% (inactive) | -9.27% (inactive)

Row | Compound | viability [1] | viability [2] | viability [3] | differential viability (reversal) ([4]; H69AR cells + 2 uM doxorubicin) | viability [4, 7] | viability [4, 8] | inhibition [5] | inhibition [6]
19 | COc1ccccc1N1CCN(C(=O)c2cc(-c3ccc(Cl)c(Cl)c3)on2)CC1 | 122% (inactive) | 70.4% (inactive) | 57.9% (inactive) | -6.66% (inactive) | 64.5% | 57.9% | -4.13% (inactive) | -1.82% (inactive)
20 | Cc1nnc2c3ccccc3c(-c3ccccc3)nn12 | 88% (inactive) | 100% (inactive) | 68.1% (inactive) | 42.8% (inactive) | 25.3% | 68.1% | -6.49% (inactive) | 3.27% (inactive)
21 | O=C(CN1CCN(Cc2ccccc2)CC1)Nc1ccc(Cl)cn1 | 94% (inactive) | 88.8% (inactive) | 85.1% (inactive) | -1.43% (inactive) | 86.5% | 85.1% | -8.08% (inactive) | 4.35% (inactive)
22 | COc1ccc(S(=O)(=O)N2CCCC(C(=O)NCc3ccccn3)C2)cc1 (stereo not drawn) | 146% (inactive) | 96.8% (inactive) | 95.5% (inactive) | 3.92% (inactive) | 91.6% | 95.5% | -1.43% (inactive) | -0.66% (inactive)
23 | COc1ccccc1OCc1ccc(C(=O)N2CCN(C(=O)c3ccco3)CC2)cc1 | 116% (inactive) | 111% (inactive) | 99.2% (inactive) | 5.35% (inactive) | 93.9% | 99.2% | -4.13% (inactive) | -9.82% (inactive)
24 | Cc1cc(-c2ccccc2)nc(SCc2ccc(C(=O)O)o2)n1 | 121% (inactive) | 103% (inactive) | 97.5% (inactive) | 5.94% (inactive) | 91.6% | 97.5% | -5.6% (inactive) | 0.73% (inactive)
25 | COc1cccc(NC(=O)N(CCCN2CCOCC2)C(C)c2cc3cccc(OC)c3o2)c1 (stereo not drawn) | 65% (inactive) | 99.9% (inactive) | 93.2% (inactive) | -3.43% (inactive) | 96.6% | 93.2% | -8.08% (inactive) | -0.55% (inactive)
26 | CCOc1cc(/C=N/n2cnnc2)cc(Br)c1O | 104% (inactive) | 103% (inactive) | 83.3% (inactive) | -8.45% (inactive) | 91.8% | 83.3% | -2.37% (inactive) | 8.33% (inactive)
27 | CC(C)N(Cc1nc(-c2ccc(Cl)cc2)no1)C(=O)CN(C)S(=O)(=O)c1ccc(Cl)cc1 | 95% (inactive) | 66.3% (inactive) | 78.7% (inactive) | -7.31% (inactive) | 86.1% | 78.7% | -0.68% (inactive) | 1.29% (inactive)
28 | CC(C)n1nc(C(=O)Nc2nc3ccc(S(C)(=O)=O)cc3s2)c2ccccc2c1=O | 87% (inactive) | 86.1% (inactive) | 67.8% (inactive) | -4.21% (inactive) | 72% | 67.8% | -4.86% (inactive) | 2.73% (inactive)
29 | COc1ccc(OC)c(N(CC(=O)Nc2cccnc2)S(=O)(=O)c2ccc(OC)c(OC)c2)c1 | 112% (inactive) | 91% (inactive) | 83.7% (inactive) | -2.03% (inactive) | 85.7% | 83.7% | -6.58% (inactive) | 0.91% (inactive)
30 | O=[n+]1cc(-c2ccc(F)cc2)n([O-])c2c1CCC2 | 97% (inactive) | 100% (inactive) | 90.7% (inactive) | 1.25% (inactive) | 89.4% | 90.7% | -1.82% (inactive) | 1.97% (inactive)
31 | COc1ccc(CN(C(=O)CN2C(=O)COc3ccccc32)C2CCCC2)c(OC)c1 | 110% (inactive) | 87.4% (inactive) | 92.5% (inactive) | 4.62% (inactive) | 87.9% | 92.5% | -4.52% (inactive) | -0.18% (inactive)
32 | COc1ccc(Cl)cc1NC(=O)CSc1nncn1-c1cccnc1 | 92% (inactive) | 102% (inactive) | 88.3% (inactive) | 2.01% (inactive) | 86.3% | 88.3% | -7.07% (inactive) | -3.27% (inactive)
33 | Cc1ccccc1C(=O)NC1CCN(Cc2nnnn2CCc2ccccc2)CC1 | 124% (inactive) | 112% (inactive) | 86.8% (inactive) | -4.45% (inactive) | 91.3% | 86.8% | -5.19% (inactive) | 7.05% (inactive)
34 | c1ccc(-c2nc3ccccc3nc2-c2ccccn2)nc1 | 89% (inactive) | 107% (inactive) | 89.5% (inactive) | -9.55% (inactive) | 99.1% | 89.5% | -1.17% (inactive) | 0.98% (inactive)
35 | CCOc1ccc(N2CC(C(=O)NCCc3ccc(OC)c(OC)c3)CC2=O)cc1 (stereo not drawn) | 108% (inactive) | 97.6% (inactive) | 94.5% (inactive) | 3.03% (inactive) | 91.4% | 94.5% | -11% (inactive) | 2.26% (inactive)
36 | COC(=O)c1[nH]c2ccc(C)cc2c1NC(=O)CN1CCC(C)CC1 | 101% (inactive) | 94.5% (inactive) | 92.5% (inactive) | -6.15% (inactive) | 98.6% | 92.5% | -4.27% (inactive) | -2.73% (inactive)
